# According to ChEMBL document CHEMBL4689842, “EUbOPEN Chemogenomics Library wave 1” (2021):
# Values joined by “and” are separate entries in the source; they are usually repeats but may differ in a detail not shown here. Identical values can stand only once.
# System: HEK-293T
# Assay: Multiplex assay against HEK293T;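 on Population Tubulin-Different-Phenotype (%): share of the cells with healthy nuclei that show this phenotype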
# Assay type: toxicity, cell-based
# Conditions: human
# Summary of the method: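 Imaging took place on a CQ1 microscope at 37°C and 5% CO2 once compound had been added to live cells stained at seeding with Hoechst33342, BioTracker Green Microtubule Cytoskeleton Dye, MitoTracker Red and Annexin V Alexa Fluor 680. CellPathfinder machine-learning gating classed cells as Hoechst high-intensity objects or normal cells, classed normal cells as having healthy, pyknosed or fragmented nuclei, and classed pyknosed cells as mitotic or apoptotic. Tubulin, mitochondrial-mass and membrane-permeability phenotypes are per cents of the healthy-nucleus cells.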
# [1] = 12 h, 1 µM, compound concentration 1 uM, replicate 1
# [2] = 12 h, 1 µM, compound concentration 1 uM, replicate 2
# [3] = 12 h, 10 µM, compound concentration 10 uM, replicate 1
# [4] = 12 h, 10 µM, compound concentration 10 uM, replicate 2
# [5] = 24 h, 1 µM, compound concentration 1 uM, replicate 1
# [6] = 24 h, 1 µM, compound concentration 1 uM, replicate 2
# [7] = 24 h, 10 µM, compound concentration 10 uM, replicate 1
# [8] = 24 h, 10 µM, compound concentration 10 uM, replicate 2
# [9] = 48 h, 1 µM, compound concentration 1 uM, replicate 1
# [10] = 48 h, 1 µM, compound concentration 1 uM, replicate 2
# [11] = 48 h, 10 µM, compound concentration 10 uM, replicate 1
# [12] = 48 h, 10 µM, compound concentration 10 uM, replicate 2
smiles,measurement,setting,value
Cn1cc(-c2[nH]c3cc(NC(=O)[C@H](N)C4CCCCC4)cc4c3c2C=NNC4=O)cn1,Population Apoptotic (%),[1],40%
same,Population Fragmented Nuclei (%),[1],10%
same,Population Healthy Nuclei (%),[1],26%
same,Population Hoechst High Intensity Objects (%),[1],14%
same,Population Membrane Permeable-Phenotype (%),[1],10%
same,Population Mitochondria Different-Phenotype (%),[1],71%
same,Population Mitotic Cells (%),[1],60%
same,Population Normal (%),[1],85%
same,Population Pyknosed Nuclei (%),[1],62%
same,Population Tubulin-Different-Phenotype (%),[1],42%
same,Total Cell Count,[1],344
same,Population Apoptotic (%),[2],17%
same,Population Fragmented Nuclei (%),[2],6%
same,Population Healthy Nuclei (%),[2],28%
same,Population Hoechst High Intensity Objects (%),[2],6%
same,Population Membrane Permeable-Phenotype (%),[2],11%
same,Population Mitochondria Different-Phenotype (%),[2],7%
same,Population Mitotic Cells (%),[2],82%
same,Population Normal (%),[2],93%
same,Population Pyknosed Nuclei (%),[2],65%
same,Population Tubulin-Different-Phenotype (%),[2],25%
same,Total Cell Count,[2],259
same,Population Apoptotic (%),[3],64%
same,Population Fragmented Nuclei (%),[3],15%
same,Population Healthy Nuclei (%),[3],24%
same,Population Hoechst High Intensity Objects (%),[3],17%
same,Population Membrane Permeable-Phenotype (%),[3],10%
same,Population Mitochondria Different-Phenotype (%),[3],82%
same,Population Mitotic Cells (%),[3],35%
same,Population Normal (%),[3],82%
same,Population Pyknosed Nuclei (%),[3],60%
same,Population Tubulin-Different-Phenotype (%),[3],62%
same,Total Cell Count,[3],329
same,Population Apoptotic (%),[4],42%
same,Population Fragmented Nuclei (%),[4],6%
same,Population Healthy Nuclei (%),[4],17%
same,Population Hoechst High Intensity Objects (%),[4],6%
same,Population Membrane Permeable-Phenotype (%),[4],6%
same,Population Mitochondria Different-Phenotype (%),[4],46%
same,Population Mitotic Cells (%),[4],57%
same,Population Normal (%),[4],93%
same,Population Pyknosed Nuclei (%),[4],75%
same,Population Tubulin-Different-Phenotype (%),[4],66%
same,Total Cell Count,[4],180
same,Population Apoptotic (%),[5],41%
same,Population Fragmented Nuclei (%),[5],13%
same,Population Healthy Nuclei (%),[5],20%
same,Population Hoechst High Intensity Objects (%),[5],19%
same,Population Membrane Permeable-Phenotype (%),[5],5%
same,Population Mitochondria Different-Phenotype (%),[5],62%
same,Population Mitotic Cells (%),[5],58%
same,Population Normal (%),[5],80%
same,Population Pyknosed Nuclei (%),[5],65%
same,Population Tubulin-Different-Phenotype (%),[5],68%
same,Total Cell Count,[5],330
same,Population Apoptotic (%),[6],40%
same,Population Fragmented Nuclei (%),[6],6%
same,Population Healthy Nuclei (%),[6],26%
same,Population Hoechst High Intensity Objects (%),[6],9%
same,Population Membrane Permeable-Phenotype (%),[6],14%
same,Population Mitochondria Different-Phenotype (%),[6],19%
same,Population Mitotic Cells (%),[6],59%
same,Population Normal (%),[6],90%
same,Population Pyknosed Nuclei (%),[6],67%
same,Population Tubulin-Different-Phenotype (%),[6],53%
same,Total Cell Count,[6],263
same,Population Apoptotic (%),[7],74%
same,Population Fragmented Nuclei (%),[7],17%
same,Population Healthy Nuclei (%),[7],13%
same,Population Hoechst High Intensity Objects (%),[7],17%
same,Population Membrane Permeable-Phenotype (%),[7],14%
same,Population Mitochondria Different-Phenotype (%),[7],97%
same,Population Mitotic Cells (%),[7],25%
same,Population Normal (%),[7],82%
same,Population Pyknosed Nuclei (%),[7],69%
same,Population Tubulin-Different-Phenotype (%),[7],82%
same,Total Cell Count,[7],311
same,Population Apoptotic (%),[8],72%
same,Population Fragmented Nuclei (%),[8],6%
same,Population Healthy Nuclei (%),[8],6%
same,Population Hoechst High Intensity Objects (%),[8],12%
same,Population Membrane Permeable-Phenotype (%),[8],0%
same,Population Mitochondria Different-Phenotype (%),[8],70%
same,Population Mitotic Cells (%),[8],27%
same,Population Normal (%),[8],87%
same,Population Pyknosed Nuclei (%),[8],86%
same,Population Tubulin-Different-Phenotype (%),[8],70%
same,Total Cell Count,[8],175
same,Population Apoptotic (%),[9],36%
same,Population Fragmented Nuclei (%),[9],22%
same,Population Healthy Nuclei (%),[9],5%
same,Population Hoechst High Intensity Objects (%),[9],23%
same,Population Membrane Permeable-Phenotype (%),[9],6%
same,Population Mitochondria Different-Phenotype (%),[9],46%
same,Population Mitotic Cells (%),[9],63%
same,Population Normal (%),[9],76%
same,Population Pyknosed Nuclei (%),[9],71%
same,Population Tubulin-Different-Phenotype (%),[9],60%
same,Total Cell Count,[9],373
same,Population Apoptotic (%),[10],52%
same,Population Fragmented Nuclei (%),[10],10%
same,Population Healthy Nuclei (%),[10],14%
same,Population Hoechst High Intensity Objects (%),[10],17%
same,Population Membrane Permeable-Phenotype (%),[10],17%
same,Population Mitochondria Different-Phenotype (%),[10],20%
same,Population Mitotic Cells (%),[10],47%
same,Population Normal (%),[10],82%
same,Population Pyknosed Nuclei (%),[10],75%
same,Population Tubulin-Different-Phenotype (%),[10],64%
same,Total Cell Count,[10],278
same,Population Apoptotic (%),[11],72%
same,Population Fragmented Nuclei (%),[11],20%
same,Population Healthy Nuclei (%),[11],3%
same,Population Hoechst High Intensity Objects (%),[11],20%
same,Population Membrane Permeable-Phenotype (%),[11],11%
same,Population Mitochondria Different-Phenotype (%),[11],77%
same,Population Mitotic Cells (%),[11],27%
same,Population Normal (%),[11],79%
same,Population Pyknosed Nuclei (%),[11],76%
same,Population Tubulin-Different-Phenotype (%),[11],66%
same,Total Cell Count,[11],331
same,Population Apoptotic (%),[12],89%
same,Population Fragmented Nuclei (%),[12],5%
same,Population Healthy Nuclei (%),[12],1%
same,Population Hoechst High Intensity Objects (%),[12],15%
same,Population Membrane Permeable-Phenotype (%),[12],0%
same,Population Mitochondria Different-Phenotype (%),[12],66%
same,Population Mitotic Cells (%),[12],10%
same,Population Normal (%),[12],84%
same,Population Pyknosed Nuclei (%),[12],92%
same,Total Cell Count,[12],179
COc1cc2nccc(Oc3ccc(NC(=O)Nc4cc(C)on4)c(Cl)c3)c2cc1OC.O,Population Apoptotic (%),[1],28% and 23%
same,Population Fragmented Nuclei (%),[1],14%
same,Population Healthy Nuclei (%),[1],55% and 71%
same,Population Hoechst High Intensity Objects (%),[1],12% and 10%
same,Population Mitotic Cells (%),[1],72% and 76%
same,Population Normal (%),[1],87% and 89%
same,Population Pyknosed Nuclei (%),[1],30% and 14%
same,Total Cell Count,[1],660 and 667
same,Population Apoptotic (%),[2],18% and 12%
same,Population Fragmented Nuclei (%),[2],3% and 9%
same,Population Healthy Nuclei (%),[2],86%
same,Population Hoechst High Intensity Objects (%),[2],2%
same,Population Mitotic Cells (%),[2],81% and 87%
same,Population Normal (%),[2],97%
same,Population Pyknosed Nuclei (%),[2],10% and 4%
same,Total Cell Count,[2],918 and 1845
same,Population Apoptotic (%),[3],82%
same,Population Fragmented Nuclei (%),[3],11%
same,Population Healthy Nuclei (%),[3],21%
same,Population Hoechst High Intensity Objects (%),[3],13%
same,Population Membrane Permeable-Phenotype (%),[3],2%
same,Population Mitochondria Different-Phenotype (%),[3],100%
same,Population Mitotic Cells (%),[3],17%
same,Population Normal (%),[3],86%
same,Population Tubulin-Different-Phenotype (%),[3],97%
same,Total Cell Count,[3],260
same,Population Apoptotic (%),[4],59%
same,Population Fragmented Nuclei (%),[4],3%
same,Population Healthy Nuclei (%),[4],30%
same,Population Hoechst High Intensity Objects (%),[4],1%
same,Population Membrane Permeable-Phenotype (%),[4],8%
same,Population Mitochondria Different-Phenotype (%),[4],88%
same,Population Mitotic Cells (%),[4],40%
same,Population Normal (%),[4],98%
same,Population Pyknosed Nuclei (%),[4],66%
same,Population Tubulin-Different-Phenotype (%),[4],94%
same,Total Cell Count,[4],226
same,Population Apoptotic (%),[5],39% and 22%
same,Population Fragmented Nuclei (%),[5],14% and 17%
same,Population Healthy Nuclei (%),[5],63% and 74%
same,Population Hoechst High Intensity Objects (%),[5],11% and 8%
same,Population Membrane Permeable-Phenotype (%),[5],10%
same,Population Mitotic Cells (%),[5],60% and 77%
same,Population Normal (%),[5],88% and 92%
same,Population Pyknosed Nuclei (%),[5],22% and 8%
same,Total Cell Count,[5],680 and 875
same,Population Healthy Nuclei (%),[6],89% and 68%
same,Population Hoechst High Intensity Objects (%),[6],4% and 3%
same,Population Membrane Permeable-Phenotype (%),[6],14% and 8%
same,Population Mitotic Cells (%),[6],81% and 95%
same,Population Normal (%),[6],95% and 96%
same,Population Apoptotic (%),[7],89%
same,Population Fragmented Nuclei (%),[7],12%
same,Population Healthy Nuclei (%),[7],30%
same,Population Hoechst High Intensity Objects (%),[7],14%
same,Population Membrane Permeable-Phenotype (%),[7],3%
same,Population Mitochondria Different-Phenotype (%),[7],100%
same,Population Mitotic Cells (%),[7],10%
same,Population Normal (%),[7],85%
same,Population Pyknosed Nuclei (%),[7],56%
same,Population Tubulin-Different-Phenotype (%),[7],100%
same,Total Cell Count,[7],253
same,Population Apoptotic (%),[8],76%
same,Population Fragmented Nuclei (%),[8],2%
same,Population Healthy Nuclei (%),[8],50%
same,Population Hoechst High Intensity Objects (%),[8],1%
same,Population Membrane Permeable-Phenotype (%),[8],2%
same,Population Mitochondria Different-Phenotype (%),[8],98%
same,Population Mitotic Cells (%),[8],23%
same,Population Normal (%),[8],98%
same,Population Pyknosed Nuclei (%),[8],47%
same,Population Tubulin-Different-Phenotype (%),[8],97%
same,Total Cell Count,[8],258
same,Population Apoptotic (%),[11],73%
same,Population Fragmented Nuclei (%),[11],14%
same,Population Healthy Nuclei (%),[11],40%
same,Population Hoechst High Intensity Objects (%),[11],11%
same,Population Membrane Permeable-Phenotype (%),[11],2%
same,Population Mitochondria Different-Phenotype (%),[11],96%
same,Population Mitotic Cells (%),[11],26%
same,Population Normal (%),[11],88%
same,Population Pyknosed Nuclei (%),[11],45%
same,Population Tubulin-Different-Phenotype (%),[11],98%
same,Total Cell Count,[11],272
same,Population Apoptotic (%),[12],83%
same,Population Fragmented Nuclei (%),[12],3%
same,Population Healthy Nuclei (%),[12],72%
same,Population Hoechst High Intensity Objects (%),[12],2%
same,Population Membrane Permeable-Phenotype (%),[12],1%
same,Population Mitochondria Different-Phenotype (%),[12],91%
same,Population Mitotic Cells (%),[12],16%
same,Population Normal (%),[12],97%
same,Population Pyknosed Nuclei (%),[12],23%
same,Total Cell Count,[12],292
